A selection: hits, their analogues and other compounds. The true share with any hit is near 1.2%.
GC-B act = GC-B (human) receptor activation. HEK293-GC-B cells, CNP EC30, cGMP TR-FRET; 0% at EC30 CNP, 100% saturating CNP. activation, % at 10 µM. P20594. 0.11% of 370,000 active. AID 1920062;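 active means activation at 10 µM reaching about 35% in either raw or pattern-adjusted values, limit read from the data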
ARFGAP1 inh = inhibitors of rat ARFGAP1; 0.26% of 360,000 active; Q62848; AID 651572; inhibition, % at 16.5 µM; Arfgap1-stimulated ARF1 GTP hydrolysis, GDP FP detection;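 active means inhibition above a per-plate limit, mean inhibition of low control wells plus 3 SD, cut at about 25% in these data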
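Repeats: one replicate per compound; assay system: rat Arfgap1 catalytic domain, aa 1-136; times: enzyme reaction 120 min at 25 °C after 20 min preincubation; detection: FP of antibody-bound GDP Alexa 633 tracer, ex 620/em 688 nm; benchmarks: high control wells lacking Arfgap1, low control full reaction with DMSO; reagent: human ARF1(Δ1-17)-GTP substrate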
Fh CTSL1 inh = blocks F. hepatica cathepsin L1 in PFM18AAP counter-screen; AID 1906; inhibition, % at 5.96 µM; 0.49% of 300,000 active; recombinant F. hepatica cathepsin L1, Z-Leu-Arg-MCA fluorescence;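 active means inhibition above the mean of all tested compounds plus 3 SD, set per screening campaign, cut at about 17% in these data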
core dimer inh = HCV core protein dimerization inhibition. 0.33% of 300,000 active. TR-FRET GST/Flag-core106 dimerization, 1536-well. inhibition, % at 5 µM;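 active means inhibition above the mean of all tested compounds plus 3 SD, set per screening campaign, cut at about 45% in these data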
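Assay system – GST-tagged and Flag-tagged HCV core protein residues 1-106 · Quantity – core106 proteins, GST 13.5 nM and Flag 17 nM · Benchmarks – unlabelled core106 and no-GST-core106 wells · Read-out basis – percent inhibition of core106 dimerization signal · Detection – time-resolved FRET, ex 340 nm, em 617 and 671 nm · Schedule – 4 h at 22.5 °C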
ASAP1 inh = inhibitors of human ASAP1 ArfGAP activity | Q9ULH1 | ASAP1-stimulated ARF1 GTP hydrolysis, GDP FP detection | inhibition, % at 16.5 µM | 0.19% of 360,000 active | AID 624377; in the data active means inhibition above about 25%
NPR1 activator = GC-A (human) enzyme activation; P16066; 0.14% of 370,000 active; AID 1671463; activation, % at 10 µM; HEK293 GC-A cells, cGMP TR-FRET, EC30 ANP; 0% at EC30 ANP, 100% saturating ANP; in the data active means activation above about 40%
Target sequence (P16066 whole entry, looked up): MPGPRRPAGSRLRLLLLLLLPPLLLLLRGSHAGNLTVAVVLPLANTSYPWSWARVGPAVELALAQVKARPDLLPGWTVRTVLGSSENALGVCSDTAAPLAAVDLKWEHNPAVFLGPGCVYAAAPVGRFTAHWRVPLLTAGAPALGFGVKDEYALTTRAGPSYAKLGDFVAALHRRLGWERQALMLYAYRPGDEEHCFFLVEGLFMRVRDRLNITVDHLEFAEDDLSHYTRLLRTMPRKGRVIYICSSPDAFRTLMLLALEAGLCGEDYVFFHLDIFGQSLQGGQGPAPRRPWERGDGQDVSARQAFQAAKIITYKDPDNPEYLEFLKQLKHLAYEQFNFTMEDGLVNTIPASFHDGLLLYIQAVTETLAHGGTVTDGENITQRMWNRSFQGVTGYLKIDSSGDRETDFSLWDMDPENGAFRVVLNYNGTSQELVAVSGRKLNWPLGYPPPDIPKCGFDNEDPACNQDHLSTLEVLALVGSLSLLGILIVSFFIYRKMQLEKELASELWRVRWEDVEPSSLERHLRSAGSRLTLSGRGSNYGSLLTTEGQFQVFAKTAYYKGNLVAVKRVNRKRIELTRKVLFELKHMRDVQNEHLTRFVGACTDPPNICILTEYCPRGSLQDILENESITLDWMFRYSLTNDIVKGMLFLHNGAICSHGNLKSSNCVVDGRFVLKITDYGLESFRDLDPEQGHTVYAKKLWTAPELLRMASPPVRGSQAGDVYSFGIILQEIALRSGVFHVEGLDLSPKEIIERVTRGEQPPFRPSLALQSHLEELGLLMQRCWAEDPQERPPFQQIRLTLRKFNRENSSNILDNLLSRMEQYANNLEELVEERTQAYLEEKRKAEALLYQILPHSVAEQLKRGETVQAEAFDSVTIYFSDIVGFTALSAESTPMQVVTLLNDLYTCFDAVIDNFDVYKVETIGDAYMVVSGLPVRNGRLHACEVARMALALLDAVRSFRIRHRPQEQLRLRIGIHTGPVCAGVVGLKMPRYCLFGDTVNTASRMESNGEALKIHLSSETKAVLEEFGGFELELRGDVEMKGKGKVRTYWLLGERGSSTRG
Each line names hits and unclear results; the compound was inactive in the other large screens.

O=C(Oc1ccc(Cl)c2ccccc12)N1CCCCC1	none
CCC(=O)Nc1ccc(C(=O)Cn2ncc(Cl)c(Cl)c2=O)cc1	none
CCCCC(=O)N/N=C/c1ccc(Sc2cccc3cccnc23)o1	none
CCOC(=O)C1CCN(C(=O)CN(c2cccc(C(F)(F)F)c2)S(C)(=O)=O)CC1	none
Cc1nn(-c2ccccc2)c(N2CCCC2)c1/C=C1\N=C(c2ccc(OC(C)C)cc2)OC1=O	Fh CTSL1 inh 74.0
COc1cccc(-n2nnc3c(=O)n(Cc4ccc(C)cc4)cnc32)c1	none
CC1=C(C)CC(C(=O)NCC(=O)c2ccccc2)C(C(=O)O)C1 (stereo not given)	none
Cc1nnc(NC(=O)c2cc(-c3ccco3)nc3ccccc23)s1	core dimer inh 78
C1CCC(c2nn3c(-c4n[nH]c5c4CCC5)nnc3s2)CC1	core dimer inh 51
O=C(CNC(=O)c1ccc(Cl)cc1Cl)OCC(=O)N1CCN(c2ccccc2)CC1	none (no result: Fh CTSL1 inh, core dimer inh)
O=C(NC(=C(Cl)Cl)S(=O)(=O)c1ccc(Cl)cc1)c1ccccc1	Fh CTSL1 inh 30
O=C(COC(=O)c1ccc2c(c1[N+](=O)[O-])C(=O)c1ccccc1C2=O)NC1CC1	Fh CTSL1 inh 21
CCCc1nn(C)c2c(=O)[nH]c(-c3cc(S(=O)(=O)N4CCN(C)CC4)ccc3OCC)nc12	GC-B act 58, NPR1 activator 52
Cc1ccc(Nc2nc(NCCO)nc3c2cnn3C)cc1Cl	none
O=C1S/C(=C\C=C\c2ccco2)C(=O)N1c1ccccc1	none
O=C(O)CCSc1ccccn1	none
COc1cc(Cl)c(NS(=O)(=O)c2c(C(=O)N3CCCC3)c(C)n(C)c2C)c(OC)c1	none
Cn1c(=O)c(C(=O)COC(=O)c2cc(C3CC3)nc3ccccc23)c(N)n(Cc2ccccc2)c1=O	none
O=C(CSCc1cccc(Cl)c1)Nc1ccccc1-c1ccccc1	none
COc1ccccc1OCC(=O)Nc1oc(-c2ccccc2)c(-c2ccccc2)c1C#N	none
CCSS(=O)(=O)c1cccc2cccnc12	none
CCC(C)(C)NC(=O)c1ccc(Br)o1	none
COc1ccccc1/C=C/C=c1\sc2nc(=O)c(Cc3ccccc3)nn2c1=O	core dimer inh 61
O=c1cc(N2CCN(c3cccc(Cl)c3Cl)CC2)[nH]c(=O)n1C1CCCCC1	none (no result: ARFGAP1 inh, Fh CTSL1 inh, core dimer inh, ASAP1 inh)
CSc1nc(SCC(=O)NCc2ccco2)c2c3c(sc2n1)CN(C)CC3	core dimer inh 48.0
N#CC1=C(N)Oc2cc(O)ccc2C1c1ccc(Br)s1 (stereo not given)	NPR1 activator 75.2 (no result: Fh CTSL1 inh, core dimer inh)
O=C(Nc1cccc(N=Cc2cc(Br)cc(Br)c2O)c1)c1ccco1	none
Cc1cc(C(=O)CSc2nnc(N)s2)c(C)n1CCc1ccc(Cl)cc1	none
COC(=O)c1ccc(-c2nc(O)c(C)s2)cc1	none
O=C1c2ccccc2C(=O)N1c1cccc(-c2csc(Nc3ccc4c(c3)OCO4)n2)c1	core dimer inh 49.1 (no result: GC-B act, ARFGAP1 inh, ASAP1 inh, NPR1 activator)
O=[N+]([O-])c1ccc(-c2c[nH]c(=S)[nH]2)cc1	core dimer inh 53.2
Nc1ccccc1Nc1ccccc1	Fh CTSL1 inh 19
Cc1cc(C)n(CC(O)Cn2c(C)c(C)c3ccccc32)n1 (stereo not given)	Fh CTSL1 inh 19
C=C[C@@H]1CN2CCC1C[C@@H]2[C@@H](O)c1ccnc2ccc(OC)cc12 (stereo not given in full)	none
COc1ccc(/C=N\NS(=O)(=O)c2ccc(Cl)cc2)cc1COc1ccccc1[N+](=O)[O-]	core dimer inh 47
O=[N+]([O-])c1cc(Cl)ccc1-c1nc(-c2ccncc2)no1	NPR1 activator 45.7
Cc1coc2c1C(=O)C(=O)c1c-2ccc2c(C)cccc12	Fh CTSL1 inh 94 (no result: GC-B act, ARFGAP1 inh, ASAP1 inh, NPR1 activator)
CS(=O)(=O)c1sc(C#N)c2c1C(=O)CC(c1ccccc1)C2 (stereo not given)	GC-B act 48.4
Cc1ccc(NS(=O)(=O)c2ccc(NC(=O)c3ccc(-c4ccccc4)cc3)cc2)c(C)c1	core dimer inh 46.4
Cc1ccc(N2C(=O)C3C(C2=O)C(C(=O)c2ccc(Cl)cc2)N2CCCC32)cc1 (stereo not given)	core dimer inh 61.8
O=C(Nc1nnc(SCC(=O)N2CCCC2)s1)C1CC(=O)N(c2ccc(F)cc2)C1 (stereo not given)	none
Cc1cccc(N(C)S(=O)(=O)c2ccc3c(c2)C(C)(C)C(=O)N3C)c1	core dimer inh 54.1
Cc1ccc(C)c(NC(=O)COC(=O)CNC(=O)C2CCCCC2)c1	none (no result: Fh CTSL1 inh, core dimer inh)
Cn1c(=O)c(C(=O)COC(=O)c2cc(-c3ccco3)nc3ccccc23)c(N)n(CC2CC2)c1=O	core dimer inh 57 (no result: GC-B act, ARFGAP1 inh, ASAP1 inh, NPR1 activator)
COC(=O)c1cccc(-c2ccc(C(c3c(C)[nH][nH]c3=O)c3c(C)[nH][nH]c3=O)o2)c1	ARFGAP1 inh 32, ASAP1 inh 26
Cc1onc(-c2ccccc2Cl)c1C(=O)NCc1ccco1	core dimer inh 57.2
COC(=O)[C@]12C[C@H](CC(=O)NCc3cccc4ccccc34)C(=O)N(Cc3ccccc3)C1=C[C@H](COCc1ccccc1)O[C@@H]2C	none (no result: ARFGAP1 inh, Fh CTSL1 inh, core dimer inh, ASAP1 inh)
O=C(Nc1ccc(NC(=S)NC(=O)c2ccco2)cc1)c1ccccc1	none
COc1ccc(N(C(=O)c2snc(C(N)=O)c2N)C(C(=O)NC2CCCCC2)c2ccc(F)cc2)c(OC)c1 (stereo not given)	none
CCOC(=O)C1=C(N)OC(CCl)=C(C#N)C1c1ccsc1 (stereo not given)	Fh CTSL1 inh 60
Cc1cccc2c(N=Nc3ccc(S(=O)(=O)Nc4ccc(Cl)cc4)cc3[N+](=O)[O-])c(O)[nH]c12	core dimer inh 49
O=C(CN1CCN(c2ccccc2)CC1)Nc1scc2c1c(=O)oc1ccccc12	none
Cc1ccc(OCCOCCN2CCCCC2)c([N+](=O)[O-])c1	none
COCC(=O)Nc1ccc([N+](=O)[O-])cc1OC	none
CC(NS(=O)(=O)c1ccccc1)C(c1cccs1)N1CCOCC1 (stereo not given)	Fh CTSL1 inh 79.4
COc1ccccc1NC(=O)CC(c1ccc(F)cc1)c1ccco1 (stereo not given)	Fh CTSL1 inh 21.4
CCSC1=N/C(=C\c2ccc(C)s2)C(=O)S1	none
Cc1ccc(C(=O)C2=C(O)C(=O)N(Cc3ccco3)C2c2cccc(Cl)c2)o1 (stereo not given)	none
CC(C)c1ccc(OCC(=O)N2CCCCCC2)c(Br)c1	none
COc1ccc(C(=O)N2CCC(n3c(C)nc4cc(F)ccc43)CC2)cc1OC	none
Cc1ccc(/C=C2/NC(=O)N(Cc3ccccc3)C2=O)o1	GC-B act 46
Nc1ccc(C(=O)Nc2ccc3nc(-c4cccnc4)[nH]c3c2)cc1	none
COc1ccc(N=Cc2nc(-c3ccco3)oc2O)cc1	none
CCOC(=O)Cn1nc(NC(=O)COc2ccc(F)cc2)cc1C	none
C=CCN1C(=O)c2ccc(C(=O)N(C)CC(=O)Nc3ccc(OCC)c(OCC)c3)cc2C1=O	none
